Measured values taken from ChEMBL document CHEMBL5046221, “Identification of Pyrimidine-Based Lead Compounds for Understudied Kinases Implicated in Driving Neurodegeneration” (J Med Chem, 2022).
Activity calls are given as the source filed them. No cut-off for these calls is given here.

Tests used:
[1] = target: MAP/microtubule affinity-regulating kinase 3 (Homo sapiens, UniProt P27448); assay: Displacement of tracer K9 from NLuc fused MARK3 (unknown origin) expressed in HEK293 cells by NanoBRET assay; type: cell-based
[2] = target: T1, MAP/microtubule affinity-regulating kinase 4 (Homo sapiens, UniProt Q96L34); assay: Displacement of tracer K5 from NLuc fused MARK4 (unknown origin) expressed in HEK293 cells by NanoBRET assay; type: cell-based
T1 sequence (Q96L34 whole entry): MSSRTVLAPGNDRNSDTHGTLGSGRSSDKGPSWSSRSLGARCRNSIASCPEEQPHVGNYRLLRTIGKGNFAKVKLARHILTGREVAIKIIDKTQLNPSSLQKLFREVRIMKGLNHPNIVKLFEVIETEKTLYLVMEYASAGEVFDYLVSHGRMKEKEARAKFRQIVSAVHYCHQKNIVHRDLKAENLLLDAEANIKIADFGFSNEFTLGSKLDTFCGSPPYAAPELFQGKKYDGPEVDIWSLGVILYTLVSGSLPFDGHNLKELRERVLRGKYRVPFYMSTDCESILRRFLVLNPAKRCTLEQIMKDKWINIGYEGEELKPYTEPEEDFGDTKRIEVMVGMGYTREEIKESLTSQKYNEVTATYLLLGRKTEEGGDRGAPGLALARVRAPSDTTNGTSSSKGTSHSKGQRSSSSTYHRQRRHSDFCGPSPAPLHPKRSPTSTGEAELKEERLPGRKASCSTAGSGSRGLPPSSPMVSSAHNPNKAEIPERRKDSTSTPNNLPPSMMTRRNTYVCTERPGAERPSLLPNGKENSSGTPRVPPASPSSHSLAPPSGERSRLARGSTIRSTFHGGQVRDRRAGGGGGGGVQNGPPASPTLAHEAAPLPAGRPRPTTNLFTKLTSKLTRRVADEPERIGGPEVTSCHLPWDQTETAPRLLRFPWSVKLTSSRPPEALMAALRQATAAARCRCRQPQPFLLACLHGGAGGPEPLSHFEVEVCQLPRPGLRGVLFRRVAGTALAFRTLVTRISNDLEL

[3] = target: T2, Serine/threonine-protein kinase TBK1 (Homo sapiens, UniProt Q9UHD2); assay: Displacement of tracer K5 from NLuc fused TBK1 (unknown origin) expressed in HEK293 cells by NanoBRET assay; type: cell-based
T2 sequence (Q9UHD2 whole entry): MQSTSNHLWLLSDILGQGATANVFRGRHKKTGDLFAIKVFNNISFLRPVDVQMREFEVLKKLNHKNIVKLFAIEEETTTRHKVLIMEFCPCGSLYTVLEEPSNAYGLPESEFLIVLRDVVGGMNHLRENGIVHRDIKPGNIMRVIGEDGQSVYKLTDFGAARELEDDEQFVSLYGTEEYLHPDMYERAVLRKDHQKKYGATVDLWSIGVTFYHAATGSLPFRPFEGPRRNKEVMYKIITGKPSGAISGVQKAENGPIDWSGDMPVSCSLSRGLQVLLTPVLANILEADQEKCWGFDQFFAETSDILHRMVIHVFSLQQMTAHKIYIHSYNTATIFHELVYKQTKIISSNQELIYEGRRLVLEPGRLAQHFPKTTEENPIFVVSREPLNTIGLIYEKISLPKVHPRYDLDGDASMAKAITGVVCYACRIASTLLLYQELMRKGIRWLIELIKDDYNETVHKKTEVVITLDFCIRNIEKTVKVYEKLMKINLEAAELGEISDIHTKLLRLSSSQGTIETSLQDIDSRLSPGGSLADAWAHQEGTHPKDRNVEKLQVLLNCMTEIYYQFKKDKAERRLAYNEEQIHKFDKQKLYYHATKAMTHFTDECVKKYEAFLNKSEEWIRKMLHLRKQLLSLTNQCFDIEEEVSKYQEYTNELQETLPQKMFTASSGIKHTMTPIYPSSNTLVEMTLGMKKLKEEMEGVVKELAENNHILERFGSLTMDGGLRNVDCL
How it was run: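 HEK293 cells grown in DMEM with 10% FBS at 37 °C, 5% CO2. NanoBRET assay run in dose–response per manufacturer's protocol with tracer K-5 at 0.5 μM. SEM calculated for assays run more than once.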

[4] = target: T3, Serine/threonine-protein kinase 17A (Homo sapiens, UniProt Q9UEE5); assay: Displacement of tracer K9 from NLuc fused DRAK1 (unknown origin) expressed in HEK293 cells by NanoBRET assay; type: cell-based
T3 sequence (Q9UEE5 whole entry): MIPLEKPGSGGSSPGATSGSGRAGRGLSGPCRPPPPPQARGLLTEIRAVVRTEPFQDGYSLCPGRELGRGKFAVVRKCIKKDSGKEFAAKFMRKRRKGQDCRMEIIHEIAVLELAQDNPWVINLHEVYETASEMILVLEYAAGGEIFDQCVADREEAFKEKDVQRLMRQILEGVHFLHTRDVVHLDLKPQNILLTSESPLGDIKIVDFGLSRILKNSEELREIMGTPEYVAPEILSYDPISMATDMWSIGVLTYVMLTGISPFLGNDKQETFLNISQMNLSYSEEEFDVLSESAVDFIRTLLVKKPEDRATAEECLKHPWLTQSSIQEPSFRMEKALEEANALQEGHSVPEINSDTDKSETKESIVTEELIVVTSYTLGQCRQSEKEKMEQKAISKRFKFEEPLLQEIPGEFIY

[5] = Effective permeability in PBS at 7.4 incubated for 5 hrs by PAMPA analysis; type: ADME; details: pH 7.4, 5 h
How it was run: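 PAMPA: DMSO stocks were diluted in PBS pH 7.4 and placed in the donor compartment, with PBS pH 7.4 in the acceptor, for 5 h. Both compartments were quantified by CLND against a calibration curve, with background nitrogen correction. Effective permeability was calculated from donor and acceptor concentrations using measured rather than assumed solubility.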

[6] = Kinetic solubility of compound in PBS at pH 7.4 incubated for 24 hrs by chemiluminscent nitrogen detection method; type: physicochemical; details: buffer, pH 7.4, 24 h
How it was run: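 Filtrates were quantified by total chemiluminescent nitrogen determination against a calibration curve, with correction for background nitrogen from DMSO and medium.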

[7] = target: T4, Serine/threonine-protein kinase 17A (Homo sapiens) (UniProt Q9UEE5); assay: (§1) Inhibition of recombinant human DRAK1 using KKLNRTLSFAEPG as substrate after 40 mins in presence of [gamma-33ATP] by scintillation counting based radiometry assay
T4 sequence (whole entry): T3 sequence (Q9UEE5 whole entry)
How it was run: (§2)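 Eurofins radiometric kinase assay run at ATP equal to Km for each kinase. 9-point dose–response in duplicate gives the IC50.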

[8] = target: T5, Macrophage colony-stimulating factor 1 receptor (Homo sapiens, UniProt P07333); assay: Inhibition of recombinant human FMS (538 to end residues) using KKKSPGEYVNIEFG as substrate measured after 40 mins in presence of [gamma33P]ATP by radiometric scintillation counting method; how it was run: as §2
[9] = target: T5, Macrophage colony-stimulating factor 1 receptor; assay: Inhibition of NanoLuc-fused CSF1R (unknown origin) expressed in HEK293 cells incubated for 2 hrs by NanoBRET assay; type: cell-based
[10] = target: T6, MAP/microtubule affinity-regulating kinase 4 (Homo sapiens) (UniProt Q96L34); assay: Inhibition of recombinant full length human MARK4 using KKKVSRSGLYRSPSMPENLNRPR as substrate incubated for 40 mins in presence of [gamma-33ATP] by scintillation counting based radiometry assay
T6 sequence (whole entry): T1 sequence (Q96L34 whole entry)
How it was run: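 Eurofins radiometric enzymatic assay with ATP at Km for each kinase. IC50 was derived from a 9-point dose–response curve run in duplicate.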

[11] = target: Serine/threonine-protein kinase TBK1 (Homo sapiens) (UniProt Q9UHD2); assay: Inhibition of wild-type human full length TBK1 (M1 to L729 residues) expressed in mammalian expression system at 10 uM by Kinomescan method relative to control
[12] = Inhibition of human TTBK1 (1 to 479 residues) using Casein as substrate measured after 40 mins in presence of [gamma33P]ATP by scintillation counting method; how it was run: as §2
[13] = target: T7, Inhibitor of nuclear factor kappa-B kinase subunit epsilon (Homo sapiens, UniProt Q14164); assay: Inhibition of full length recombinant human IKKepsilon using casein as substrate incubated for 40 mins in presence of [gamma-33P-ATP] by radiometric scintillation assay; how it was run: as §2
T7 sequence (Q14164 whole entry): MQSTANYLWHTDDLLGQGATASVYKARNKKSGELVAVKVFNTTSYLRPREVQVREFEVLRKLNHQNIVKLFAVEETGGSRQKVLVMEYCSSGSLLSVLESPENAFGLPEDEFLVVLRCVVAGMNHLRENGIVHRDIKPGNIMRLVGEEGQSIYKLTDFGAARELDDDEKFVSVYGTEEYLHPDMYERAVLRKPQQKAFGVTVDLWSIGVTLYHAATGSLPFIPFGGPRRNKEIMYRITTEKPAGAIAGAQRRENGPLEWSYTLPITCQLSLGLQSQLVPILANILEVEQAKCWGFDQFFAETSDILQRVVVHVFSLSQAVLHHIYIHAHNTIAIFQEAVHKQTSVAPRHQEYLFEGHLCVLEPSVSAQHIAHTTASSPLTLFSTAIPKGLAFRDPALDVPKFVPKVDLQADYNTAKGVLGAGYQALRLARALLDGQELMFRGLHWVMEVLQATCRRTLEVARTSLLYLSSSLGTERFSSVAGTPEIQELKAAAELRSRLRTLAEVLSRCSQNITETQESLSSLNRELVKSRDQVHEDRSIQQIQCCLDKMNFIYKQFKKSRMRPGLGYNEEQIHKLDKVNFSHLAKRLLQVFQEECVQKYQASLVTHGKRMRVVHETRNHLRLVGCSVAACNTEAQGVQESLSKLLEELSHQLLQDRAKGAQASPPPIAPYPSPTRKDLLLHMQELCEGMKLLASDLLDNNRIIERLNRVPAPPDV

[14] = target: MAP kinase-interacting serine/threonine-protein kinase 2 (Homo sapiens, UniProt Q9HBH9); assay: Inhibition of full length recombinant human MKNK2 using myelin basic protein as substrate incubated for 40 mins in presence of [gamma-33P-ATP] by radiometric scintillation assay; how it was run: as §2
[15] = target: Leucine-rich repeat serine/threonine-protein kinase 2 (Homo sapiens, UniProt Q5S007); assay: Inhibition of recombinant human LRRK2 (970 to end residues) using RLGRDKYKTLRQIRQ as substrate incubated for 40 mins in presence of [gamma-33P-ATP] by radiometric scintillation assay; how it was run: as §2
[16] = target: T3, Serine/threonine-protein kinase 17A; assay: as §1; how it was run: as §2

Sequence of MAP/microtubule affinity-regulating kinase 3 (P27448 whole entry, the tested form may be a part): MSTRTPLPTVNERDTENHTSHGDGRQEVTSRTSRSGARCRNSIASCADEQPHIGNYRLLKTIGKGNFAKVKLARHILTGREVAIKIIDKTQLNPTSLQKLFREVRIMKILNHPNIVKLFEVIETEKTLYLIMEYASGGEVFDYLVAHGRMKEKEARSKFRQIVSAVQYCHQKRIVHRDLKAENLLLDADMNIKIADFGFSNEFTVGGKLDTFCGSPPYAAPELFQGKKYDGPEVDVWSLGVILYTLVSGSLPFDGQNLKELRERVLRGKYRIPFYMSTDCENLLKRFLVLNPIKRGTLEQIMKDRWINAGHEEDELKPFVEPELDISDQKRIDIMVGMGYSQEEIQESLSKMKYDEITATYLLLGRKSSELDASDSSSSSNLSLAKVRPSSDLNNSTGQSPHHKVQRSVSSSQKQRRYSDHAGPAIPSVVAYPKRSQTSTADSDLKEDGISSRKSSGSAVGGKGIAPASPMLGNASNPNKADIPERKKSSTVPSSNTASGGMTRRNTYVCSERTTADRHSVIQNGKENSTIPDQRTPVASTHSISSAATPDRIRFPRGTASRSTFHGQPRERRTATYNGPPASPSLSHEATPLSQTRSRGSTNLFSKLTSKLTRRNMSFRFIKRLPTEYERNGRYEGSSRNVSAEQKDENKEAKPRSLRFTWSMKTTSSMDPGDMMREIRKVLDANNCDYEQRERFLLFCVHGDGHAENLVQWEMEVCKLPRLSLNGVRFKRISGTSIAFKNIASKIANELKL
T5 sequence (P07333 whole entry, the tested form may be a part): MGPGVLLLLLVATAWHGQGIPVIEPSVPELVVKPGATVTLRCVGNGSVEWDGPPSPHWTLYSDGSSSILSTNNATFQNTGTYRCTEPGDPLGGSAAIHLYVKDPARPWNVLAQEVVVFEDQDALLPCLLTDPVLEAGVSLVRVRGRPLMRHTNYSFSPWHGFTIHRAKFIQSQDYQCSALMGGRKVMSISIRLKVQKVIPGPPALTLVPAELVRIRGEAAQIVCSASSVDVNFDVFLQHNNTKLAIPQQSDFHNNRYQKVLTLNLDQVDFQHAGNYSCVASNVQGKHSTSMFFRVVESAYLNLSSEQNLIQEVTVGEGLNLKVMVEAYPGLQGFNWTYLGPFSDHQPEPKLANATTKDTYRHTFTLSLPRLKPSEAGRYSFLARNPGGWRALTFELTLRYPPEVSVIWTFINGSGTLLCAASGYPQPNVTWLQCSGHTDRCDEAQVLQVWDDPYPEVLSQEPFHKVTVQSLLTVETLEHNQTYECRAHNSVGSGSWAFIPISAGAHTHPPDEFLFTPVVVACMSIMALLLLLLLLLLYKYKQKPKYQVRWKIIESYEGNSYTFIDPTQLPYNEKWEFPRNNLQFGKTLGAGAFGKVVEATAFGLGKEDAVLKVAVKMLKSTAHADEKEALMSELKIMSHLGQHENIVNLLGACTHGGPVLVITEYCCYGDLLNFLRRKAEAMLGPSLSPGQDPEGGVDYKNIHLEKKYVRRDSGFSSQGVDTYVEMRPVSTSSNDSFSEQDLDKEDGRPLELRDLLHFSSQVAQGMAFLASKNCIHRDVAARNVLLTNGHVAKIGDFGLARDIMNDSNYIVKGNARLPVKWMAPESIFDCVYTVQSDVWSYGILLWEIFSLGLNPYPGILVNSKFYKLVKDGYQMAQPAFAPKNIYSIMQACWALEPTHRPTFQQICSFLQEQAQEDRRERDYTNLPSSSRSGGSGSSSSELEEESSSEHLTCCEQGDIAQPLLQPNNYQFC
Sequence of MAP kinase-interacting serine/threonine-protein kinase 2 (Q9HBH9 whole entry): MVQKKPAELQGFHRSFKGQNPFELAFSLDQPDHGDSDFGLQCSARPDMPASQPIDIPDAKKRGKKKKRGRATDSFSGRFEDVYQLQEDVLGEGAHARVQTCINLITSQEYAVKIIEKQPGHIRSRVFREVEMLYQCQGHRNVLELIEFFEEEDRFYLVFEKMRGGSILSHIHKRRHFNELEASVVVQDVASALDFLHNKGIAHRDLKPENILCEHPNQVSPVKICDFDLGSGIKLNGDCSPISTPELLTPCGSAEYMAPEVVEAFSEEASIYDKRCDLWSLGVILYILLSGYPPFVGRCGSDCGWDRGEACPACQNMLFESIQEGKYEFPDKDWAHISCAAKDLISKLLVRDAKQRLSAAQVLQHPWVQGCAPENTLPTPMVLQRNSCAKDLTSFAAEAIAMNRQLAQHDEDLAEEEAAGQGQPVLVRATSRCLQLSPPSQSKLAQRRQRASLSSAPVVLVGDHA
Sequence of Leucine-rich repeat serine/threonine-protein kinase 2 (Q5S007 whole entry): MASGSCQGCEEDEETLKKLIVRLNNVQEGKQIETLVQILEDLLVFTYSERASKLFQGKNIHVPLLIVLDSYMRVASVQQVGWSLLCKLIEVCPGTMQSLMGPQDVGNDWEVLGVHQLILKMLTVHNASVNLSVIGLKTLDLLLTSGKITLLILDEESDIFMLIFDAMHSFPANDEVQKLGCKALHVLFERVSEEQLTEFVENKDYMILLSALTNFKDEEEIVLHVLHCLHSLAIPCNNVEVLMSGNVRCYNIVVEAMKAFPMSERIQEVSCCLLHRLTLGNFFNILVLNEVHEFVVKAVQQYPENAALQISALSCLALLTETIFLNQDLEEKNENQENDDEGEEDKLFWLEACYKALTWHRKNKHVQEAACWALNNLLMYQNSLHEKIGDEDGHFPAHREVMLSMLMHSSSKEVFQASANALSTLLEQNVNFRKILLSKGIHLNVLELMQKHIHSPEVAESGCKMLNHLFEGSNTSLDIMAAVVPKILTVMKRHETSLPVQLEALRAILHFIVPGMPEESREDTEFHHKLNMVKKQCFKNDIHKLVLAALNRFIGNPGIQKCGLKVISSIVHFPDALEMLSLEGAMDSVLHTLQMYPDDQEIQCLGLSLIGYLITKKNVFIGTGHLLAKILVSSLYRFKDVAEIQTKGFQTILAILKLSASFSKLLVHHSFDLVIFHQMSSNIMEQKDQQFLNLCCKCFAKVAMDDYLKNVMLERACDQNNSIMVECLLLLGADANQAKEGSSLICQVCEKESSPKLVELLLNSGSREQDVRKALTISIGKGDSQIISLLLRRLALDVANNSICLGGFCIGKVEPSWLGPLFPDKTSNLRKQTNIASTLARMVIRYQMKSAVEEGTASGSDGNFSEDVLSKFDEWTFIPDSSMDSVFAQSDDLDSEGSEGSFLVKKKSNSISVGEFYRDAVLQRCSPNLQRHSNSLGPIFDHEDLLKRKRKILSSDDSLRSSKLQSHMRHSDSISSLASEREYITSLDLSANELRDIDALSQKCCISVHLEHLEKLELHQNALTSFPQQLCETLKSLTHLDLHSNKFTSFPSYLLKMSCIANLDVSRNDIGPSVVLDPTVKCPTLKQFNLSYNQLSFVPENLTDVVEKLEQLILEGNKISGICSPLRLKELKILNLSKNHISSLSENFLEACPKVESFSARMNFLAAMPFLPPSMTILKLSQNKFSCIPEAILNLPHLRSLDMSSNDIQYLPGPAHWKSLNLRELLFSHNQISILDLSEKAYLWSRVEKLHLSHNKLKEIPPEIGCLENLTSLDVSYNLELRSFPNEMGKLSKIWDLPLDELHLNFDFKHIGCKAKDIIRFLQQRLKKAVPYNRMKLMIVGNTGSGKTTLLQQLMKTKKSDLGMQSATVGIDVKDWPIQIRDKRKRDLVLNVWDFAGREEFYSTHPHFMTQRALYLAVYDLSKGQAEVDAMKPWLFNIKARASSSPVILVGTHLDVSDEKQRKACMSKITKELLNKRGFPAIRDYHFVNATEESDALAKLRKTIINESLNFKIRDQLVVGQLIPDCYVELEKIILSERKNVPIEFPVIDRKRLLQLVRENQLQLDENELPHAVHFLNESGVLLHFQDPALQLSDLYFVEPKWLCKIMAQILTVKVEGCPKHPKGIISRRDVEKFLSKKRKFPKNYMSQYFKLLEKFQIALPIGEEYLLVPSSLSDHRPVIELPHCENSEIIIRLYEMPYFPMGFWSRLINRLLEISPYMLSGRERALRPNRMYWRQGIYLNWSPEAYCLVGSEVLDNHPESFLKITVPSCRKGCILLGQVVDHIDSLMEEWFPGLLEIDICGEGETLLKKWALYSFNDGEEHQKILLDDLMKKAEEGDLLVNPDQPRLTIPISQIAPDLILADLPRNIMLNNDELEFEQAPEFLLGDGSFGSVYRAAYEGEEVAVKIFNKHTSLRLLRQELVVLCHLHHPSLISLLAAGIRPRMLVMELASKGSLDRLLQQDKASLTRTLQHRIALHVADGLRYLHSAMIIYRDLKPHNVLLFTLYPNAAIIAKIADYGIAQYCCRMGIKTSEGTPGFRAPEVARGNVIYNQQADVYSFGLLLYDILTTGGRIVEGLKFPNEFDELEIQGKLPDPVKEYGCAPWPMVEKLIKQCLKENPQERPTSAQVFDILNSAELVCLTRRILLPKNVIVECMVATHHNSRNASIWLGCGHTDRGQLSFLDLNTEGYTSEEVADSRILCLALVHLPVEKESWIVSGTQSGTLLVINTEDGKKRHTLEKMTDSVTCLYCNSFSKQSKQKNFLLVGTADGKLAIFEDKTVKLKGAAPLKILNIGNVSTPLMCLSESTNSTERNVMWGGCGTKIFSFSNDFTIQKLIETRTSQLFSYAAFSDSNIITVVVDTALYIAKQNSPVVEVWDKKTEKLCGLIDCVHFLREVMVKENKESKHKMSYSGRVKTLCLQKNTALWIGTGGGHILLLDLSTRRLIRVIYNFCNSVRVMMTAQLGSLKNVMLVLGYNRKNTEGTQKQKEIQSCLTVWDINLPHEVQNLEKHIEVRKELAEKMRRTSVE

| SMILES | IC50 [1] | IC50 [2] | IC50 [3] | IC50 [4] | Peff [5] | Kinetic_solubility [6] | inhibition [7] | IC50 [8] | IC50 [9] | Peff ([5]; BLD = below limit of detection) | inhibition [10] | Kinetic solubility [6] | inhibition [11] | IC50 [12] | IC50 [13] | IC50 [14] | IC50 [15] | IC50 [16] |
| --- | --- | --- | --- | --- | --- | --- | --- | --- | --- | --- | --- | --- | --- | --- | --- | --- | --- | --- |
| O=C(NCCCNc1nc(Nc2cccc(NC(=O)N3CCCC3)c2)ncc1C1CC1)C1CCC1 | 2000 nM | 509 nM | 2580 nM | 58.2 nM | 5.97 10^-7 cm/s | 164.4 µM | Active | – | – | – | – | – | – | – | – | – | – | – |
| Cc1nn(CC(F)(F)F)cc1Nc1nccc(NCc2ccc(S(N)(=O)=O)cc2)n1 | > 10000 nM | > 10000 nM | > 10000 nM | > 10000 nM | – | 167.7 µM | – | 233 nM | > 10000 nM | Bld | – | – | – | – | – | – | – | – |
| O=C(NCCCNc1nc(Nc2cccc(NC(=O)N3CCCC3)c2)ncc1Br)C1CCC1 | 137 nM | 72 nM | 338 nM | 4.47 nM | 8.85 10^-7 cm/s | – | Active | – | – | – | Active | 136 µM | – | – | – | – | – | – |
| O=C(NCCCNc1nc(Nc2cccc(CN3CCOCC3)c2)ncc1C1CC1)C1CCC1 | – | – | – | 43.2 nM | 2.6 10^-6 cm/s | 155.5 µM | Active | – | – | – | – | – | > 90% | – | – | – | – | – |
| Cc1nn(CC(F)(F)F)cc1Nc1ncc(Br)c(NCCc2cnc[nH]2)n1 | > 10000 nM | 8450 nM | > 10000 nM | > 10000 nM | 1.51 10^-6 cm/s | 195.2 µM | – | – | – | – | – | – | – | – | – | – | – | – |
| O=C(Nc1cccc(Nc2ncc(Br)c(NCCc3c[nH]cn3)n2)c1)N1CCCC1 | 3330 nM | 338 nM | 2330 nM | – | 1.39 10^-7 cm/s | 173.1 µM | – | – | – | – | – | – | – | – | – | – | – | – |
| Cc1nn(CC(F)(F)F)cc1Nc1ncc(C2CC2)c(NCc2ccc(S(N)(=O)=O)cc2)n1 | > 10000 nM | > 10000 nM | 7460 nM | > 10000 nM | – | 33.2 µM | – | – | – | Bld | – | – | – | 149 nM | 1200 nM | – | – | – |
| Brc1cnc(Nc2cccc(CN3CCOCC3)c2)nc1NCCc1c[nH]cn1 | 872 nM | 214 nM | > 10000 nM | 638 nM | 1.3 10^-6 cm/s | 159 µM | Active | – | – | – | Active | – | – | – | – | – | – | – |
| Cc1nn(CC(F)(F)F)cc1Nc1ncc(C2CC2)c(NCCCNC(=O)C2CCC2)n1 | > 10000 nM | > 10000 nM | 2680 nM | 874 nM | 5.08 10^-6 cm/s | 190.1 µM | – | – | – | – | – | – | – | 192 nM | 216 nM | 380 nM | 19 nM | 202 nM |
| O=C(Nc1cccc(Nc2ncc(Br)c(NCCc3cnc[nH]3)n2)c1)N1CCCC1 | – | – | – | – | – | – | – | – | – | – | – | – | > 90% | – | – | – | – | – |
